ChEMBL document CHEMBL4359895, “Discovery and biological evaluation of darolutamide derivatives as inhibitors and down-regulators of wild-type AR and the mutants” (Eur J Med Chem, 2019)
Substitutions are numbered along the chain they refer to. Values after ≈ are worked out from the molar mass of the structure shown. Active and inactive are the calls of the source. No cut-off for these calls is given here.

Assays:
LNCaP [1] = assay: Inhibition of AR protein expression in human LNCAP cells at 20 uM incubated for 24 hrs by Western blot analysis; assay type: functional, cell-based
Summary of the method: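 LNCaP cells treated with 20 µM compound or DMSO for 24 h. AR-full protein detected by western blot with tubulin as loading control, then quantified by ImageJ grayscale analysis.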

[2] = target: T1, Androgen receptor (Homo sapiens) (UniProt P10275); assay: Inhibition of EGFP-tagged AR (unknown origin) transfected in human WPMY1 cells assessed as reduction in R1881-induced nuclear translocation of AR at 20 uM incubated for 24 hrs by Hoechst 33342 staining based fluorescence microscopy; assay type: cell-based
T1 sequence (whole entry): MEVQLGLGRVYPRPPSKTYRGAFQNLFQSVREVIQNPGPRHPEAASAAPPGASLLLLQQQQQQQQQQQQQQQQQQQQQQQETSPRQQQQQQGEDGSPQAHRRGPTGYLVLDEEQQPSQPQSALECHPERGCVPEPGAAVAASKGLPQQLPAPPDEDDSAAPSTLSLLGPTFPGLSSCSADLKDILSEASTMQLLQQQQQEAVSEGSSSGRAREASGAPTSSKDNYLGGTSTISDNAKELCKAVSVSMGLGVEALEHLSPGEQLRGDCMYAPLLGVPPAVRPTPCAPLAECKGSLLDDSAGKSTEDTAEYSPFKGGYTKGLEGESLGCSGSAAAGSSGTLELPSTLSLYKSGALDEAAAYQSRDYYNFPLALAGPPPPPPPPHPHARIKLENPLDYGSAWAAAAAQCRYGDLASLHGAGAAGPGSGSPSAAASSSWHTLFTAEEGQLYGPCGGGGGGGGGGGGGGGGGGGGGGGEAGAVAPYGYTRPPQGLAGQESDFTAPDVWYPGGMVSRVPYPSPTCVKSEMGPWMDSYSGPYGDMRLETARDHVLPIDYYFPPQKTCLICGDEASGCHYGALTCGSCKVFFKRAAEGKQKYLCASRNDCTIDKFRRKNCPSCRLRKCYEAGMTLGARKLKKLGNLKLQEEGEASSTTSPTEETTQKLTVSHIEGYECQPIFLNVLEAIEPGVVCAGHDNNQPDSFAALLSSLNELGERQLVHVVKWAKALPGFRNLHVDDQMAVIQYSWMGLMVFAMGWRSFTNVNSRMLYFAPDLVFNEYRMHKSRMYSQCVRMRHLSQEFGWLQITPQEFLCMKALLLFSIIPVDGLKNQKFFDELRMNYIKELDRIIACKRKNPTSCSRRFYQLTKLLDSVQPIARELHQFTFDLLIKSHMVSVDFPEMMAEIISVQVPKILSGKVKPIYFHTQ
Summary of the method: (§1)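 WPMY-1 cells transfected with EGFP-tagged wt-AR or AR-F876L. Treated with vehicle or 20 µM compound, with or without 0.5 nM R1881, for 24 h. Nuclei labelled with Hoechst 33342 and AR localisation imaged by fluorescence.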

VCaP [3] = assay: Antiproliferative activity against human VCaP expressing AR assessed as reduction in cell viability incubated for 6 days by CCK-8 assay; assay type: functional, cell-based; details: 144 h
Summary of the method: (§2)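 Cell proliferation assay run on LNCaP/AR, VCaP, 22Rv1, PC-3 and L-02 cells, with PC-3 and L-02 serving as AR-independent toxicity controls. IC50 fitted in GraphPad Prism 5 as the mean of at least two experiments, each in duplicate. Deviations under 35%.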

LNCaP [4] = assay: Antiproliferative activity against human LNCAP expressing AR assessed as reduction in cell viability incubated for 6 days by CCK-8 assay; assay type: functional, cell-based; details: 144 h; summary of the method: as §2
[5] = system: T2, Androgen receptor (Homo sapiens), P10275 [F877L]; assay: Inhibition of AR F876L mutant (unknown origin) transfected in human PC3 cells assessed as receptor transactivation at 0.1 to 30 uM incubated for 24 hrs by dual luciferase reporter gene assay; assay type: cell-based
T2 sequence (whole entry): T1 sequence (whole entry) with F877L

[6] = system: T2, Androgen receptor (Homo sapiens), P10275 [F877L]; assay: Inhibition of EGFP-tagged AR F876L mutant (unknown origin) transfected in human WPMY1 cells assessed as reduction in R1881-induced nuclear translocation of AR F876L at 20 uM incubated for 24 hrs by Hoechst 33342 staining based fluorescence microscopy; assay type: cell-based; summary of the method: as §1
[7] = Solubility of compound in PBS incubated for 24 hrs by HPLC analysis; assay type: physicochemical
Summary of the method: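 Solubility determined in PBS at 25 ℃ by the saturation shake-flask method. Quantified against calibration curves.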

[8] = Stability of compound in nutrient medium with fetal bovine serum and antibiotic incubated for 6 days by HPLC analysis; details: 144 h
VCaP [9] = assay: Inhibition of AR splice variant 7 mutant expression in human VCaP cells at 10 to 30 uM incubated for 24 hrs by Western blot analysis analysis; assay type: functional, cell-based
Summary of the method: (§3)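 LNCaP, VCaP and 22Rv1 cells grown in medium with 10% (v/v) FBS. Treated with compounds or DMSO for 24 h. AR-full and AR splice-variant protein then assessed by western blot.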

VCaP [10] = assay: Inhibition of AR protein expression in human VCaP cells at 10 to 30 uM incubated for 24 hrs by Western blot analysis; assay type: functional, cell-based; summary of the method: as §3

inhibition [2]	IC50 (VCaP [3]) [nM]	IC50 (LNCaP [4]) [nM]	inhibition [5]	inhibition [6]	solubility at 24 h [7] [µM]	Stability [8]	SMILES	inhibition (LNCaP [1])	inhibition (VCaP [9])	inhibition (VCaP [10])
Active	640	960	Active	Active	24.5 (≈ 9.27 µg/mL)	Stable	C[C@@H](Cn1ccc(-c2ccc(C#N)c(Cl)c2)n1)Nc1ncnc2nc[nH]c12	Active	Active	Active
Active	730	1080	Active	Active	< 2.52	Stable	C[C@@H](Cn1ccc(-c2ccc(C#N)c(Cl)c2)n1)Nc1cccc2ncccc12	Active	Active	Active
